The text below walks through data of publication PMC8176898 (Journal of the American Chemical Society, 2021).

Positions count from the first letter of the chain named. In names and notes the source's numbering stands. Ends that are not written are not given here.

B1: Mint2-PARM F520A (domain or fragment, human, UniProt Q99767 364-570, looked up)
chain: EDLIDGIIFAANYLGSTQLLSERNPSKNIRMMQAQEAVSRVKRMQKAAKIKKKANSEGDAQTLTEVDLFISTQRIKVLNADTQETMMDHALRTISYIADIGNIVVLMARRRMPRSASQDCIETTPGAQEGKKQYKMICHVFESEDAQLIAQSIGQAASVAYQEFLRANGINPEDLSQKEYSDIINTQEMYNDDLIHFSNSENCKELQ
B2: semisynthetic Mint2-pPARMSS S458σ (domain or fragment, human, UniProt Q99767 364-570, looked up)
chain: B1 chain with R92K, C120A, C138A, A157F, C203A
modifications: backbone amide-to-ester at S458 (α-hydroxy acid, S458σ)
B3: semisynthetic Mint2-pPARMSS D462δ (domain or fragment, human, UniProt Q99767 364-570, looked up)
chain: B1 chain with R92K, C120A, C138A, A157F, C203A
modifications: backbone amide-to-ester at D462 (α-hydroxy acid, D462δ)
B4: human Mint2-PARM Y459A/F520A (hMint2^Y459A/F520A) (domain or fragment, UniProt Q99767 364-570, looked up)
chain: B1 chain with Y96A
B5: Mint2-PARM Y459A (domain or fragment, human, UniProt Q99767 364-570, looked up)
chain: B1 chain with Y96A, A157F
B6: TAMRA-APP_(C-term) probe, (TAMRA)-NNG-QNGYENPTYKFFEQMQN (peptide)
peptide: {TAMRA}-NNGQNGYENPTYKFFEQMQN
B7: Mint2-PARM L454A (domain or fragment, human, UniProt Q99767 364-570, looked up)
chain: B1 chain with L91A, A157F
B8: APPWT peptide (NGYENPTYKFFE; residues 755-766) (peptide)
peptide: NGYENPTYKFFE
B9: APPWT peptide Y757A (peptide, UniProt P05067 755-766, looked up)
peptide: NGAENPTYKFFE
B10: APPWT peptide F764W (peptide, UniProt P05067 755-766, looked up)
peptide: NGYENPTYKWFE
B11: APPWT peptide F765A (peptide, UniProt P05067 755-766, looked up)
peptide: NGYENPTYKFAE
B12: APPWT peptide F765W (peptide, UniProt P05067 755-766, looked up)
peptide: NGYENPTYKFWE
B13: APPWT peptide Y762W (peptide, UniProt P05067 755-766, looked up)
peptide: NGYENPTWKFFE
B14: APPWT peptide F764A (peptide, UniProt P05067 755-766, looked up)
peptide: NGYENPTYKAFE
B15: APPWT peptide N759Q (peptide, UniProt P05067 755-766, looked up)
peptide: NGYEQPTYKFFE

Series [1] in a line: In vitro human plasma stability. It is filed as in vitro ADME. The procedure, abridged: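 Test peptides incubated in human plasma at 37 °C for up to 24 h. At various time points, peptide was extracted and quantified by UPLC. A buffer-only control was run alongside. Mean ± SEM, n = 3.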
The nature of series [2]: In vitro hepatic clearance, mouse liver microsomes. In kind it is in vitro ADME.
For series [3], the system named is Aβ42 levels, primary cortical neurons (APPswe/PS1ΔE9). As to the kind of experiment: Aβ42 ELISA of conditioned medium of APPswe/PS1ΔE9 neurons. It is filed as cell-based, mouse. To be noted: 24 h incubation.
The test system of series [4] is primary cortical neurons (APPswe/PS1ΔE9). As to the kind of experiment: LDH release. As to conditions: after 24 h of treatment, TAT-14 10 μM; same conditioned medium as ELISA.
Series [5] deals with primary neurons. As to the kind of experiment: Neuronal cell viability. To be noted: colorimetric readout of metabolic activity.
The target of series [6] is B6. The experiment in a line: fluorescence polarisation. Background: In fluorescence polarisation assays a small probe gives low polarisation when free and higher when bound to something large.
Series [7] concerns the target T1, Mint2-PARM D462A (human, UniProt Q99767 364-570, D462A).
T1 sequence (looked up): B1 chain with D99A, A157F
The experiment in a line: fluorescence polarisation.

The target in series [8] is T2, human Mint2-PTB-ARM (Mint2-PARM), PARMHis6, residues 364-570 (human, UniProt Q99767 364-570).
T2 sequence (looked up): B1 chain with A157F
The experiment in a line: fluorescence polarisation.

For the molecule NGYENPTYKFFE [APPWT peptide], the “half-life (T1/2) in human plasma” value in series [1] (37 °C, up to 24 h, UPLC read-out, n = 3) is < 30 min. Further, the half-life in series [1] (human) stood at 26 min. In addition, the microsomal CLint in series [2] came out at 15.4 ± 2.5 µL/min/mg.
For `C[C@H](NC(=O)Cc1cc(F)cc(F)c1)C(=O)NC(C(=O)OC(C)(C)C)c1ccccc1` (stereo partly drawn) [DAPT, N-[N-(3,5-difluorophenacetyl)-l-alanyl]-s-phenyl-glycine tert-butyl ester, reference compound], the “reduction of Aβ42 levels (positive control)” value in series [3] (concentration not given) stood at 47%. Moreover, the “LDH release relative to vehicle control (in words)” value in series [4] is recorded as “low LDH levels”.
In the case of “cyclo(DLATEPAK(Dap)-14 (bicyclic or more) [MiniAp4-14]”, in series [3] (10 μM, vehicle 0.25% DMSO), the “reduction of Aβ42 levels relative to vehicle control” value is reported as “did not affect Aβ42 production”. Besides, in series [5], the “adverse effect on cell viability over the concentration curve (in words)” value is reported as “no toxicity”.
As for B1, the “fold reduction in affinity relative to Mint2-PARM^WT” value in series [6] is 45 fold.
In the case of B2, in series [6], the “fold reduction in affinity relative to wild type” value is 14 fold.
Regarding B3, the “fold reduction in affinity relative to wild type” value in series [6] is 25 fold.
In the case of B4, the “fold decrease in affinity relative to wild-type Mint2-PARM” value in series [6] is 72 fold.
For the molecule B5, the “fold reduction in affinity relative to Mint2-PARM^WT” value in series [6] was > 10 fold.
Take B6: the binding result in series [7] and in series [8] was “binds” throughout.
B7: in series [6], the “fold reduction in affinity relative to Mint2-PARM^WT” value was > 10 fold.
B8 came in with an inhibition constant Ki in series [8] of 4 ± 0.2 µM.
Turning to B9, the “fold decrease in affinity relative to the APPWT peptide” value in series [8] was determined as 76 fold.
Turning to B10, in series [8], the binding result was “binds”.
As for B11, the “fold decrease in affinity relative to the APPWT peptide” value in series [8] was found to be 18 fold.
Consider B12, for which the binding result in series [8] is recorded as “binds”.
Regarding B13, in series [8], the binding result is “binds”.
For B14, the “fold decrease in affinity relative to the APPWT peptide” value in series [8] is 14 fold.
Take B15: in series [8], the Ki was ≥ 500 µM.

What is called half-life is how long it takes for the measured level to halve. Low readings indicate fast loss, high ones slow loss. By microsomal CLint is commonly meant the rate of metabolic loss divided by the concentration. High values mean rapid turnover, low ones slow turnover. One may read the Ki as the equilibrium dissociation constant of an inhibitor or competing ligand from its target. Lower therefore signals higher affinity.
